{"source": "ChEMBL document CHEMBL2390917", "about": "“Synthesis and biological evaluation of 2-(5-methyl-4-phenyl-2-oxopyrrolidin-1-yl)-acetamide stereoisomers as novel positive allosteric modulators of sigma-1 receptor” (Bioorg Med Chem, 2013)", "key": {"[1]": {"biological_target": "Muscarinic acetylcholine receptor M4 (Homo sapiens) (UniProt P08173)", "sequence (P08173 whole entry)": "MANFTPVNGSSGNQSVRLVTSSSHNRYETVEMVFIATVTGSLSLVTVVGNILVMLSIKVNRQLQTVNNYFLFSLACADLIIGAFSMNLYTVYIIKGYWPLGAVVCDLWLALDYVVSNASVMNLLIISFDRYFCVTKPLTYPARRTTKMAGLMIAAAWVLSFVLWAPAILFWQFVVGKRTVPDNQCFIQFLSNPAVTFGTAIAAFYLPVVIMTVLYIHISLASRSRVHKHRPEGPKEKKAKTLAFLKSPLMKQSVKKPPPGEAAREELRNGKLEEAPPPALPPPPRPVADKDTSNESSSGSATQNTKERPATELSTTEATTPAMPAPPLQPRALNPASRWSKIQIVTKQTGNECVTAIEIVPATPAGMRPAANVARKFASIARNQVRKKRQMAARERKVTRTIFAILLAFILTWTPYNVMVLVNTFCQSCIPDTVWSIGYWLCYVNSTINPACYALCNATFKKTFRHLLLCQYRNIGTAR", "test": "Binding affinity to human muscarinic M4 receptor at 10 uM by radioligand displacement assay relative to control"}, "[2]": {"biological_target": "Sodium-dependent dopamine transporter (Homo sapiens) (UniProt Q01959)", "test": "Binding affinity to human dopamine transporter at 10 uM by radioligand displacement assay relative to control"}, "[3]": {"biological_target": "Galanin receptor type 1 (Homo sapiens) (UniProt P47211)", "sequence (P47211 whole entry)": "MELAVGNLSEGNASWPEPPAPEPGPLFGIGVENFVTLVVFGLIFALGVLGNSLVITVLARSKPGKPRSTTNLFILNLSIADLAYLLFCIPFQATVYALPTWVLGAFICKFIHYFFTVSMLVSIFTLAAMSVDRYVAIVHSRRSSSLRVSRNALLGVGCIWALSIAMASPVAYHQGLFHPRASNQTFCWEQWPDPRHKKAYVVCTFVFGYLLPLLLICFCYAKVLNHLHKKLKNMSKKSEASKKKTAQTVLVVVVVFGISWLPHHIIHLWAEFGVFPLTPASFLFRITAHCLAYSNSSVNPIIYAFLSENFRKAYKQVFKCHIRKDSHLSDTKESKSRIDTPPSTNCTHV", "test": "Binding affinity to human GAL1 receptor at 10 uM by radioligand displacement assay relative to control"}, "[4]": {"biological_target": "Sigma non-opioid intracellular receptor 1 (Homo sapiens, UniProt Q99720)", "sequence (Q99720 whole entry)": "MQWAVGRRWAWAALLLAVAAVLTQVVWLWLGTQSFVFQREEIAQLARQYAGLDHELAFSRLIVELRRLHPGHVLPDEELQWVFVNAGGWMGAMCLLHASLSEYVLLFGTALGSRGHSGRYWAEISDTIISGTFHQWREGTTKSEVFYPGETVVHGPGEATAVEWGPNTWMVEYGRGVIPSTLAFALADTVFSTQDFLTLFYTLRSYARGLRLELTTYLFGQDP", "test": "Binding affinity to sigma 1 receptor (unknown origin) at 10 uM by radioligand displacement assay"}, "Mus musculus [5]": {"tested_on": "Mus musculus", "test": "Toxicity in ICR mouse assessed as effect on locomotor activity measured moved distance per 4 mins at 1 mg/kg, ip after 120 mins by open field test (reference value: 578 126 cm)", "assay_type": "organism-based", "parameters": "dose 1 mg/kg, route intraperitoneal", "details": "in vivo"}, "[6]": {"biological_target": "Cannabinoid receptor 1 (Homo sapiens) (UniProt P21554)", "sequence (P21554 whole entry)": "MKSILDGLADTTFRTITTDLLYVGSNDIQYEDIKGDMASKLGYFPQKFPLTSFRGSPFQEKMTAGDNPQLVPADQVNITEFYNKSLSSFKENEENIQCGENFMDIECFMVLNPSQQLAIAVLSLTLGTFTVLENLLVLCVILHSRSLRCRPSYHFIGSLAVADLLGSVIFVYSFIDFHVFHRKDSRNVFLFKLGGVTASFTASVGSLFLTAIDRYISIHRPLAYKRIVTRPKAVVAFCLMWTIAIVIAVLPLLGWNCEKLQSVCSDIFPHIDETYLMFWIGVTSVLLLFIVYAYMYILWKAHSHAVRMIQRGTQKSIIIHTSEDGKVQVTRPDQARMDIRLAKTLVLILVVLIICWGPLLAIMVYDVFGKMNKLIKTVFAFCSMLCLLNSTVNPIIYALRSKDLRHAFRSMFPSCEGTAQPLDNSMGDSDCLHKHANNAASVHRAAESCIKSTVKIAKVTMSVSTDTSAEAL", "test": "Binding affinity to human CB1 receptor at 10 uM by radioligand displacement assay relative to control"}, "Mus musculus [7]": {"tested_on": "Mus musculus", "test": "Antiamnesic activity in ICR mouse scopolamine-induced memory impairment model assessed as increase in retention latency at 5 mg/kg, ip administered 60 mins prior to scopolamine challenge measured after 40 mins by passive avoidance test relative to scopolamine-treated control", "assay_type": "functional", "details": "route intraperitoneal"}, "[8]": {"biological_target": "5-hydroxytryptamine receptor 1B (Homo sapiens) (UniProt P28222)", "test": "Binding affinity to 5-HT1B receptor (unknown origin) at 10 uM by radioligand displacement assay relative to control"}, "Mus musculus [9]": {"tested_on": "Mus musculus", "test": "Toxicity in ICR mouse assessed as effect on locomotor activity measured moved distance per 4 mins at 100 mg/kg, ip after 60 mins by open field test (reference value: 623 136 cm)", "assay_type": "organism-based", "parameters": "dose 100 mg/kg, route intraperitoneal", "details": "in vivo"}, "[10]": {"biological_target": "Type-2 angiotensin II receptor (Homo sapiens) (UniProt P50052)", "sequence (P50052 whole entry)": "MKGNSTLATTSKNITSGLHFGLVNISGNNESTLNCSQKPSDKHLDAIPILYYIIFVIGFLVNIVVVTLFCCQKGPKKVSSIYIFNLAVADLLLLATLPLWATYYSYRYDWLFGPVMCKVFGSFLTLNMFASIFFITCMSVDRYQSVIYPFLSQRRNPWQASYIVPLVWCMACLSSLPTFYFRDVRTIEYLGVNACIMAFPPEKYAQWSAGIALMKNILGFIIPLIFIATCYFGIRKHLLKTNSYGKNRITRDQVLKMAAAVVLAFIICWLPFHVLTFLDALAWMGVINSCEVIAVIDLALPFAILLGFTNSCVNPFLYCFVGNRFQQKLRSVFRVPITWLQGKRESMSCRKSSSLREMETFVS", "test": "Binding affinity to human angiotensin AT2 receptor at 10 uM by radioligand displacement assay relative to control"}, "[11]": {"biological_target": "Galanin receptor type 2 (Homo sapiens) (UniProt O43603)", "test": "Binding affinity to human GAL2 receptor at 10 uM by radioligand displacement assay relative to control"}, "Mus musculus [12]": {"tested_on": "Mus musculus", "test": "Toxicity in ip dosed ICR mouse assessed as effect on motor performance measured within 30 secs by chimney test", "assay_type": "organism-based", "details": "in vivo, 0.5 min"}, "Mus musculus [13]": {"tested_on": "Mus musculus", "test": "Toxicity in ICR mouse assessed as effect on locomotor activity measured moved distance per 4 mins at 100 mg/kg, ip after 30 mins by open field test (reference value: 1124 121 cm)", "assay_type": "organism-based", "parameters": "dose 100 mg/kg, route intraperitoneal", "details": "in vivo"}, "Mus musculus [14]": {"tested_on": "Mus musculus", "test": "Cognitive enhancing effect in ICR mouse assessed as increase in retention latency at 1 mg/kg, ip administered 60 mins prior to testing measured after 24 hrs by passive avoidance test relative to control", "assay_type": "functional", "details": "route intraperitoneal"}, "Homo sapiens [15]": {"species": "Homo sapiens", "test": "Binding affinity to GABA receptor (unknown origin) at 10 uM by radioligand displacement assay relative to control"}, "[16]": {"biological_target": "Kappa-type opioid receptor (Homo sapiens) (UniProt P41145)", "sequence (P41145 whole entry)": "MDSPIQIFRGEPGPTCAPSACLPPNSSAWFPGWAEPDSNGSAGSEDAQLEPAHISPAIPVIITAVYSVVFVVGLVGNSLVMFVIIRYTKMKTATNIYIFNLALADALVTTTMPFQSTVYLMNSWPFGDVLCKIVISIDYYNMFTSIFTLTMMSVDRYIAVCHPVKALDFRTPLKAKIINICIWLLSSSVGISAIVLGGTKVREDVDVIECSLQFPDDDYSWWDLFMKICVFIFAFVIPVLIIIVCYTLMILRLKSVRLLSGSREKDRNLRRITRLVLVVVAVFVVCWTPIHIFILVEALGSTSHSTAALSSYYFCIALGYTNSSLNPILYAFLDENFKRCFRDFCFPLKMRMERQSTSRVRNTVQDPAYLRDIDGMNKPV", "test": "Binding affinity to kappa opioid receptor (unknown origin) at 10 uM by radioligand displacement assay relative to control"}, "[17]": {"biological_target": "5-hydroxytryptamine receptor 1A (Homo sapiens) (UniProt P08908)", "sequence (P08908 whole entry)": "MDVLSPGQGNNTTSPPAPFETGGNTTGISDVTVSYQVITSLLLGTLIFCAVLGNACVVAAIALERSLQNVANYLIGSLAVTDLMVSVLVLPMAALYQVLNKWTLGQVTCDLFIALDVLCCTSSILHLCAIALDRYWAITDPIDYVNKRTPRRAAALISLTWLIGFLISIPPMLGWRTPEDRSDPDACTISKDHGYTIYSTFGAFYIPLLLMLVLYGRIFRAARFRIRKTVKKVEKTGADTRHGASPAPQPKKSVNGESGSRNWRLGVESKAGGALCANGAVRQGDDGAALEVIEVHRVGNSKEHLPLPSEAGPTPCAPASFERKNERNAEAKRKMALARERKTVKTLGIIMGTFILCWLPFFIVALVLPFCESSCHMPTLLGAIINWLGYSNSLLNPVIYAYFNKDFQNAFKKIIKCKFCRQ", "test": "Binding affinity to human 5-HT1A receptor at 10 uM by radioligand displacement assay relative to control"}, "[18]": {"biological_target": "Neuromedin-K receptor (Homo sapiens) (UniProt P29371)", "sequence (P29371 whole entry)": "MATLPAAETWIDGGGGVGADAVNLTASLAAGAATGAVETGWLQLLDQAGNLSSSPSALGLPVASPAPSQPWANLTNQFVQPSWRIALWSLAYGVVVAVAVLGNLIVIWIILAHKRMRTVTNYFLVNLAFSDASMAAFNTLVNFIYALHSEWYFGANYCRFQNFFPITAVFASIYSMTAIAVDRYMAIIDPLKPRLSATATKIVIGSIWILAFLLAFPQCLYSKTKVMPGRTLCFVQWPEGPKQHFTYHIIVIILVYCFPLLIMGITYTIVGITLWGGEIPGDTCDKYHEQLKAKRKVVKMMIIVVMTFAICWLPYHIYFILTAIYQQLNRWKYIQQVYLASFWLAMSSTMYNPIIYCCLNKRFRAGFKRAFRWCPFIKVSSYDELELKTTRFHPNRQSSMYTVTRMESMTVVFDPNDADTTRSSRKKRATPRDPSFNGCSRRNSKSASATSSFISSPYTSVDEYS", "test": "Binding affinity to human NK3 receptor at 10 uM by radioligand displacement assay relative to control"}, "[19]": {"biological_target": "Adrenergic receptor alpha-1 (Homo sapiens) (UniProt P35348+P25100+P35368)", "test": "Binding affinity to human adrenergic alpha1 receptor at 10 uM by radioligand displacement assay relative to control"}, "[20]": {"biological_target": "5-hydroxytryptamine receptor 2C (Homo sapiens) (UniProt P28335)", "sequence (P28335 whole entry)": "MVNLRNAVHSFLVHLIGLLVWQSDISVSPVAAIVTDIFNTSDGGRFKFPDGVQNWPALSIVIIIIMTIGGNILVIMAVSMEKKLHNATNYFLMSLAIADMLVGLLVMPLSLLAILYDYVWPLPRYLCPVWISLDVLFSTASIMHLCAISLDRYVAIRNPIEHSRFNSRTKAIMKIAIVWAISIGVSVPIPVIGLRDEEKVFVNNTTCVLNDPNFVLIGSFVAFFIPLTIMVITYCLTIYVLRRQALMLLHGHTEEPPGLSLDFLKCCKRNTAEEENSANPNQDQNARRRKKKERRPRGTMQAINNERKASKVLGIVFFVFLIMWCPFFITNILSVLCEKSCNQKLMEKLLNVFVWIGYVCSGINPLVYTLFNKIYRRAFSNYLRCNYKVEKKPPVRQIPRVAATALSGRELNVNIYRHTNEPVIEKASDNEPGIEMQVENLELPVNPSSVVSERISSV", "test": "Binding affinity to human 5-HT2C receptor at 10 uM by radioligand displacement assay relative to control"}, "Homo sapiens [21]": {"species": "Homo sapiens", "test": "Binding affinity to P2X receptor (unknown origin) at 10 uM by radioligand displacement assay relative to control"}, "[22]": {"biological_target": "D(1B) dopamine receptor (Homo sapiens) (UniProt P21918)", "sequence (P21918 whole entry)": "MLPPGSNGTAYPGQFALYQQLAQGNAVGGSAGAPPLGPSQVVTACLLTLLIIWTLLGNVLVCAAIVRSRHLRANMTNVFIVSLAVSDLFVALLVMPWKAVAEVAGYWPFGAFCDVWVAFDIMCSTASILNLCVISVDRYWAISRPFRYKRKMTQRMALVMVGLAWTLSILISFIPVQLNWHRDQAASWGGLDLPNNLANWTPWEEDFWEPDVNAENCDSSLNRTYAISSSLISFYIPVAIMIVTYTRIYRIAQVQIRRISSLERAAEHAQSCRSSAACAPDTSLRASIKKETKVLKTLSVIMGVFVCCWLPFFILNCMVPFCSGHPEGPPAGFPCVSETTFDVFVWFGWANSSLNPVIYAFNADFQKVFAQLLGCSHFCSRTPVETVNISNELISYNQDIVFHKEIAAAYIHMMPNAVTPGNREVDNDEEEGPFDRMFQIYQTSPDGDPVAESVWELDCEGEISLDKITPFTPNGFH", "test": "Binding affinity to human dopamine D5 receptor at 10 uM by radioligand displacement assay relative to control"}, "Homo sapiens [23]": {"species": "Homo sapiens", "test": "Binding affinity to human TNFalpha receptor at 10 uM by radioligand displacement assay relative to control"}, "[24]": {"biological_target": "Sigma non-opioid intracellular receptor 1 (Rattus norvegicus) (UniProt Q9R0C9)", "sequence (Q9R0C9 whole entry)": "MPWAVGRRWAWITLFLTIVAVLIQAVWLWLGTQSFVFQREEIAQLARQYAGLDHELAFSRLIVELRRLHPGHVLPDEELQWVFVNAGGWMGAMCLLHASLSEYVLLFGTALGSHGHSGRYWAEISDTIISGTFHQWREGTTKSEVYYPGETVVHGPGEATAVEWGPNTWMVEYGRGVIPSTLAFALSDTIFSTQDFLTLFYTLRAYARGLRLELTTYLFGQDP", "test": "Positive allosteric modulation of Wistar rat sigma 1 receptor assessed as increase in electrically-stimulated vas deferens contraction at 10 uM after 10 mins", "procedure,_shortened": "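Isolated rat vas deferens, proximal ~15 mm segments, in K-H buffer at 32 °C gassed […], with 1.0 g passive tension and a 60 min adaptation. Field-stimulated at 0.1 Hz, 1 ms, 50 V. Cumulative PRE-084 (1–100 µM) was given, then washout and a 30 min rest. Test compound 10 µM was added for 10 min before cumulative PRE-084. Response is % increase over baseline amplitude; n=6, mean ± SEM, paired t-test.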"}, "Mus musculus [25]": {"tested_on": "Mus musculus", "test": "Toxicity in ip dosed ICR mouse assessed as effect on motor coordination measured within 120 secs by rotarod test", "assay_type": "organism-based", "details": "in vivo, 2 min"}, "Mus musculus [26]": {"tested_on": "Mus musculus", "test": "Toxicity in ICR mouse assessed as effect on locomotor activity measured moved distance per 4 mins at 10 mg/kg, ip after 30 mins by open field test (reference value: 1124 121 cm)", "assay_type": "organism-based", "parameters": "dose 10 mg/kg, route intraperitoneal", "details": "in vivo"}, "[27]": {"biological_target": "5-hydroxytryptamine receptor 3A (Homo sapiens) (UniProt P46098)", "test": "Binding affinity to human 5-HT3 receptor at 10 uM by radioligand displacement assay relative to control"}, "[28]": {"biological_target": "Calcitonin gene-related peptide type 1 receptor (Homo sapiens) (UniProt Q16602)", "test": "Binding affinity to human CGRP receptor at 10 uM by radioligand displacement assay relative to control"}, "Mus musculus [29]": {"tested_on": "Mus musculus", "test": "Toxicity in ICR mouse assessed as effect on locomotor activity measured moved distance per 4 mins at 100 mg/kg, ip after 240 mins by open field test (reference value: 398 70 cm)", "assay_type": "organism-based", "parameters": "dose 100 mg/kg, route intraperitoneal", "details": "in vivo"}, "[30]": {"biological_target": "Vasopressin V1a receptor (Homo sapiens) (UniProt P37288)", "test": "Binding affinity to human vasopressin V1a receptor at 10 uM by radioligand displacement assay relative to control"}, "[31]": {"biological_target": "Nociceptin receptor (Homo sapiens) (UniProt P41146)", "sequence (P41146 whole entry)": "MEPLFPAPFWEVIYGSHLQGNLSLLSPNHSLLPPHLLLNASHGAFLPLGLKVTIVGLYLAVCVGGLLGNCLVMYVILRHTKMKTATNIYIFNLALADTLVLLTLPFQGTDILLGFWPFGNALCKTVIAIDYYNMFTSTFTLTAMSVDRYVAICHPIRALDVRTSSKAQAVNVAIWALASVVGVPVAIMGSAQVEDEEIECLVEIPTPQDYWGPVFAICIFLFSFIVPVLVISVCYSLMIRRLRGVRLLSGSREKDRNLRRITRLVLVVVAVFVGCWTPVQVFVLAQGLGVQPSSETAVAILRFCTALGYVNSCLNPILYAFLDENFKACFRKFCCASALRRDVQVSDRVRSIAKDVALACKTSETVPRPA", "test": "Binding affinity to ORL1 receptor (unknown origin) at 10 uM by radioligand displacement assay relative to control"}, "Mus musculus [32]": {"tested_on": "Mus musculus", "test": "Toxicity in ICR mouse assessed as effect on locomotor activity measured moved distance per 4 mins at 1 mg/kg, ip after 240 mins by open field test (reference value: 398 70 cm)", "assay_type": "organism-based", "parameters": "dose 1 mg/kg, route intraperitoneal", "details": "in vivo"}, "Homo sapiens [33]": {"species": "Homo sapiens", "test": "Binding affinity to peripheral-type BZD receptor (unknown origin) at 10 uM by radioligand displacement assay relative to control"}, "[34]": {"biological_target": "Substance-K receptor (Homo sapiens) (UniProt P21452)", "test": "Binding affinity to human NK2 receptor at 10 uM by radioligand displacement assay relative to control"}, "Mus musculus [35]": {"tested_on": "Mus musculus", "test": "Toxicity in ip dosed ICR mouse assessed as effect on motor strength measured within 5 secs by traction test", "assay_type": "organism-based", "details": "in vivo, 5 s"}}, "note": "Calls of active or inactive are those of the source. The calls are words filed in the database; no cut-off is given here."}
{"smiles": "C[C@H]1[C@@H](c2ccccc2)CC(=O)N1CC(N)=O", "values": [{"measurement": "inhibition", "setting": "[1]", "result": -3, "unit": "%"}, {"measurement": "inhibition", "setting": "[2]", "result": 4, "unit": "%"}, {"measurement": "inhibition", "setting": "[3]", "result": -2, "unit": "%"}, {"measurement": "Activity", "setting": "[4]", "result": "inactive"}, {"measurement": "Activity", "setting": "Mus musculus [5]", "result": 688, "unit": "cm"}, {"measurement": "inhibition", "setting": "[6]", "result": -3, "unit": "%"}, {"measurement": "Activity", "setting": "Mus musculus [7]", "result": 237, "unit": "%"}, {"measurement": "inhibition", "setting": "[8]", "result": 0, "unit": "%"}, {"measurement": "Activity", "setting": "Mus musculus [9]", "result": 648, "unit": "cm"}, {"measurement": "inhibition", "setting": "[10]", "result": -5, "unit": "%"}, {"measurement": "inhibition", "setting": "[11]", "result": -4, "unit": "%"}, {"measurement": "ED50", "setting": "Mus musculus [12]", "result": 349, "unit": "mg/kg"}, {"measurement": "Activity", "setting": "Mus musculus [13]", "result": 1076, "unit": "cm"}, {"measurement": "Activity", "setting": "Mus musculus [14]", "result": 194, "unit": "%"}, {"measurement": "inhibition", "setting": "Homo sapiens [15]", "result": 13, "unit": "%"}, {"measurement": "inhibition", "setting": "[16]", "result": -5, "unit": "%"}, {"measurement": "inhibition", "setting": "[17]", "result": -4, "unit": "%"}, {"measurement": "inhibition", "setting": "[18]", "result": -7, "unit": "%"}, {"measurement": "inhibition", "setting": "[19]", "result": -5, "unit": "%"}, {"measurement": "inhibition", "setting": "[20]", "result": -2, "unit": "%"}, {"measurement": "inhibition", "setting": "Homo sapiens [21]", "result": 6, "unit": "%"}, {"measurement": "inhibition", "setting": "[22]", "result": -3, "unit": "%"}, {"measurement": "inhibition", "setting": "Homo sapiens [23]", "result": -3, "unit": "%"}, {"measurement": "Activity", "setting": "[24]", "result": "inactive"}, {"measurement": "ED50", "setting": "Mus musculus [25]", "result": 453, "unit": "mg/kg"}, {"measurement": "Activity", "setting": "Mus musculus [26]", "result": 1026, "unit": "cm"}, {"measurement": "inhibition", "setting": "[27]", "result": -1, "unit": "%"}, {"measurement": "inhibition", "setting": "[28]", "result": 1, "unit": "%"}, {"measurement": "Activity", "setting": "Mus musculus [29]", "result": 458, "unit": "cm"}, {"measurement": "inhibition", "setting": "[30]", "result": 2, "unit": "%"}, {"measurement": "inhibition", "setting": "[31]", "result": 4, "unit": "%"}, {"measurement": "Activity", "setting": "Mus musculus [32]", "result": 626, "unit": "cm"}, {"measurement": "inhibition", "setting": "Homo sapiens [33]", "result": 3, "unit": "%"}, {"measurement": "inhibition", "setting": "[34]", "result": -3, "unit": "%"}, {"measurement": "ED50", "setting": "Mus musculus [35]", "result": 595, "unit": "mg/kg"}]}
